The species entered for test [1] is Cricetulus griseus. The test is described as follows: Hypersensitivity factor was defined as the ratio of IC50(AA8) to IC50(UV4). The class given is functional.
The nature of test [2]: Growth inhibition of aerobic chinese hamster ovary fibroblast AA8 cell line using an exposure time of 18 hours. The class given is functional, cell-based. The settings on record: Cricetulus griseus, CHO-AA8, 18 h. The gist of the method: (§1)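 Log-phase CHO monolayers in 96-well trays seeded at 200 (AA8; text prints "A48") or 300 (UV4) cells/well in Alpha MEM + 10% FCS, grown 24 h, then exposed aerobically 18 h to five 2-fold serial dilutions in duplicate.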

The nature of test [3]: Growth inhibition of aerobic chinese hamster ovary fibroblast UV4 cells using an exposure time of 18 hours. It is filed as functional, cell-based. The settings on record: Cricetulus griseus, UV4, 18 h. The gist of the method:
as §1

Test [4] can be described thus: CT10 ratio defined as ratio of CT10 (air) to that of CT10 (nitrogen)). It is filed as functional. The gist of the method: (§2)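 Magnetically stirred 10-mL suspensions of late-log UV4 cells (10^6/mL), gassed continuously with 5% CO2 in air or N2. Cells and drug in medium pre-equilibrated 60 min under that gas before mixing. Samples removed periodically up to 8 h for clonogenic survival. CT10 = concentration (μM) × time (h) for 10% survival; ratio = CT10(air)/CT10(N2), using concentrations giving similar kill rates.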

Test [5] in a line: Hypoxic selectivity was measured as product of concentration and exposure time needed to reduce cell survival to 10% of control using UV4 cells at 10e6 /mL in the clonogenic assay. The class given is functional, Cricetulus griseus. The procedure, abridged:
as §2

Some results are limits rather than exact numbers.

A word on the IC50: it is the midpoint of a concentration-inhibition curve. A lower IC50 goes with inhibition by little substance. As for `O=C(c1cc([N+](=O)[O-])ccc1N(CCO)CCO)N1CCOCC1`, in test [1], the HF worked out at 1.3. Also, the IC50 was found to be 10400 µM in test [2] and 8400 µM in test [3].

With `CN(C)CCNC(=O)c1cc(N(CCO)CCO)ccc1[N+](=O)[O-]`, in test [4], the CT10 ratio is 0.95 air/N2. Moreover, the HF in test [1] stood at 1.6. The IC50 is 13200 µM in test [2] and 8000 µM in test [3]. For the same compound, in test [5], the CT10 worked out at 11300 µM·h.

In the case of `O=[N+]([O-])c1ccc(N(CCO)CCO)cc1`, the HF in test [1] is 1.1. The IC50 in test [2] is 3200 µM; in test [3], 2950 µM.

In the case of `O=C(c1cc(N(CCO)CCO)ccc1[N+](=O)[O-])N1CCOCC1`, the HF in test [1] amounted to 1. The half-inhibitory concentration (IC50) in test [2] is 11200 µM; in test [3], 9200 µM.

`CN(C)CCNC(=O)c1cc([N+](=O)[O-])ccc1N(CCCl)CCCl`: in test [4], the CT10 ratio is 1.5 air/N2. Moreover, the HF in test [1] was found to be 40. The values for the IC50 in test [2] and in test [3] were 208 µM and 5.7 µM, respectively. The compound also gave a CT10 in test [5] of 78 µM·h.

In the case of `CN(C)CCNC(=O)c1cc([N+](=O)[O-])ccc1N(CCO)CCO`, in test [1], the HF is 1.1. Further, the figures for the IC50 in test [2] and in test [3] were 6700 µM and 4000 µM, respectively.

`CN(C)CCNC(=O)c1cc(N(CCCl)CCCl)ccc1[N+](=O)[O-]`: the CT10 ratio in test [4] stood at 2.3 air/N2. The HF in test [1] turned out to be 12. The concentration for half-maximal inhibition (IC50) worked out at 1140 µM in test [2] and 72 µM in test [3]. The same compound came in with a CT10 in test [5] of 465 µM·h.

For the compound `O=[N+]([O-])c1ccc(N(CCO)CCO)c([N+](=O)[O-])c1`, the HF in test [1] came to 0.9. The IC50 came out at 295 µM in test [2] and 280 µM in test [3].

Regarding `O=C(c1cc(N(CCO)CCO)c([N+](=O)[O-])cc1[N+](=O)[O-])N1CCOCC1`, the HF in test [1] worked out at 1.1. The figures for the half-maximal inhibitory concentration (IC50) in test [2] and in test [3] were 2950 µM and 2600 µM, respectively.

For `O=C(c1cc(N(CCCl)CCCl)c([N+](=O)[O-])cc1[N+](=O)[O-])N1CCOCC1`, the CT10 ratio in test [4] was 1.3 air/N2. In test [1], the HF came out at 23. Further, the figures for the half-inhibitory concentration (IC50) in test [2] and in test [3] were 260 µM and 12 µM, respectively. The CT10 in test [5] is 156 µM·h.

Consider `O=C(c1cc(N(CCCl)CCCl)ccc1[N+](=O)[O-])N1CCOCC1`, for which the CT10 ratio in test [4] was 1 air/N2. Besides, in test [1], the HF turned out to be 19. In addition, the IC50 is 243 µM in test [2] and 15 µM in test [3]. This compound yielded a CT10 in test [5] of 450 µM·h.

As to `CN(C)CCNC(=O)c1cc(N(CCO)CCO)c([N+](=O)[O-])cc1[N+](=O)[O-]`, in test [1], the HF is 1.4. The values for the 50% inhibitory concentration (IC50) in test [2] and in test [3] were 4110 µM and 3100 µM, respectively.

Take `O=C(c1cc([N+](=O)[O-])ccc1N(CCCl)CCCl)N1CCOCC1`: in test [4], the CT10 ratio is 1.15 air/N2. The HF in test [1] is above 7. The results for the half-inhibitory concentration (IC50) in test [2] and in test [3] were above 500 µM and 68 µM, respectively. The compound also registered a CT10 in test [5] of 2325 µM·h.

Consider `O=C(c1cc(N2CC2)c([N+](=O)[O-])cc1[N+](=O)[O-])N1CCOCC1`, for which the CT10 ratio in test [4] was 1.7 air/N2. For the same compound, the HF in test [1] stood at 330. Besides, the IC50 in test [2] was found to be 690 µM; in test [3], 2.7 µM. Also, the CT10 in test [5] is 50 µM·h.

For the compound `CN(C)CCNC(=O)c1cccc(N(CCCl)CCCl)c1`, in test [1], the HF was 44. Also, the concentration for half-maximal inhibition (IC50) in test [2] turned out to be 11 µM; in test [3], 0.27 µM.

On to `NC(=O)c1cc(N2CC2)c([N+](=O)[O-])cc1[N+](=O)[O-]` [TRETAZICAR], for which the CT10 ratio in test [4] stood at 3.6 air/N2. Besides, the HF in test [1] came out at 50. For the same compound, the values for the IC50 in test [2] and in test [3] were 560 µM and 11.7 µM, respectively.

Take `NC(=O)c1cc(N(CCCl)CCCl)c([N+](=O)[O-])cc1[N+](=O)[O-]`: the CT10 ratio in test [4] turned out to be 60 air/N2. Besides, the HF in test [1] was 6.8. In addition, the IC50 in test [2] was 470 µM; in test [3] it was 108 µM. In test [5], this compound registered a CT10 of 2700 µM·h.

With `CN(C)CCNC(=O)c1cc(N(CCCl)CCCl)c([N+](=O)[O-])cc1[N+](=O)[O-]`, the CT10 ratio in test [4] was 70 air/N2. In test [1], the HF was 4.2. The half-inhibitory concentration (IC50) in test [2] was determined as 260 µM; in test [3], 68 µM. The compound also displayed a CT10 in test [5] of 1080 µM·h.

As for `NC(=O)c1cc(N(CCO)CCO)c([N+](=O)[O-])cc1[N+](=O)[O-]`, in test [1], the HF turned out to be 1.1. For the same compound, the IC50 amounted to 6200 µM in test [2] and 5900 µM in test [3]. Moreover, the CT10 in test [5] was above 35000 µM·h.
